ChEMBL document CHEMBL1165950, “Design and synthesis of new potent anticancer pyrazoles with high FLT3 kinase inhibitory selectivity” (Bioorg Med Chem, 2010)

How the values were obtained:
Assay type in all cases: functional
SF-268 = experiment: Cytotoxicity against human SF268 cells assessed as cell growth at 0.01 uM after 48 hrs by sulforhodamine B assay; conditions: SF-268, 48 h, read-out: Activity
HCT-116 [1] = experiment: Cytotoxicity against human HCT116 cells assessed as cell growth at 10 uM after 48 hrs by sulforhodamine B assay; conditions: HCT-116, 48 h, read-out: Activity
LOX IMVI = experiment: Growth inhibition of human LOXIMVI cells after 48 hrs by sulforhodamine B assay; conditions: for CC50: read-out: LC50 (the source's name)
Procedure, shortened: (§1)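 NCI 60-cell screen, five-dose mode. Cells grown in RPMI 1640 with 5% FBS and 2 mM L-glutamine and plated at 5000-40,000 cells/well according to doubling time. After 24 h preincubation, a Tz plate was TCA-fixed. Five concentrations (10-fold or 1/2 log dilutions) were applied for 48 h at 37 °C. SRB staining read at 515 nm. IC50 taken from [(Ti-Tz)/(C-Tz)]×100 = 50.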

NCI-H460 = experiment: Cytotoxicity against human NCI-H460 cells assessed as cell growth at 0.001 uM after 48 hrs by sulforhodamine B assay; conditions: NCI-H460, 48 h, read-out: Activity
BT-549 [2] = experiment: Cytotoxicity against human BT549 cells assessed as cell growth at 0.01 uM after 48 hrs by sulforhodamine B assay; conditions: BT-549, 48 h, read-out: Activity
Procedure, shortened: (§2)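 NCI-60 five-dose screen. Cells were grown in RPMI 1640 with 5% FBS and 2 mM L-glutamine, plated at 5000–40,000 cells/well and preincubated for 24 h. Time-zero plates were TCA-fixed. DMSO-solubilized drug was added at five concentrations (10-fold or ½-log serial dilutions) for 48 h at 37 °C, 5% CO2. Cells were TCA-fixed, stained with 0.4% SRB and read at 515 nm. Percent growth used time-zero, control and test absorbances.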

DU-145 = experiment: Cytotoxicity against human DU145 cells assessed as cell growth at 100 nM after 48 hrs by sulforhodamine B assay; conditions: DU-145, 48 h, read-out: Activity
BT-549 [3] = experiment: Cytotoxicity against human BT549 cells assessed as cell growth at 1 uM after 48 hrs by sulforhodamine B assay; conditions: BT-549, 48 h, read-out: Activity; procedure, shortened: as §2
SN12C = experiment: Cytotoxicity against human SN12C cells assessed as cell growth at 10 uM after 48 hrs by sulforhodamine B assay; conditions: read-out: Activity
OVCAR-8 = experiment: Growth inhibition of human OVCAR8 cells after 48 hrs by sulforhodamine B assay; conditions: OVCAR-8, 48 h; for CC50: read-out: LC50 (the source's name); procedure, shortened: as §1
ACHN = experiment: Cytotoxicity against human ACHN cells assessed as cell growth at 100 nM after 48 hrs by sulforhodamine B assay; conditions: read-out: Activity; procedure, shortened: as §2
[4] = Cytotoxicity against human Hs 578T cells assessed as cell growth at 100 nM after 48 hrs by sulforhodamine B assay; conditions: read-out: Activity
CCRF-CEM = experiment: Cytotoxicity against human CCRF-CEM cells assessed as cell growth at 100 nM after 48 hrs by sulforhodamine B assay; conditions: read-out: Activity; procedure, shortened: as §2
HCT-116 [5] = experiment: Cytotoxicity against human HCT116 cells assessed as cell growth at 1 uM after 48 hrs by sulforhodamine B assay; conditions: HCT-116, 48 h, read-out: Activity
NCI-H522 [6] = experiment: Growth inhibition of human NCI-H522 cells after 48 hrs by sulforhodamine B assay; conditions: NCI-H522, 48 h; for CC50: read-out: LC50 (the source's name); procedure, shortened: as §1
HCC 2998 = experiment: Cytotoxicity against human HCC2998 cells assessed as cell growth at 0.001 uM after 48 hrs by sulforhodamine B assay; conditions: HCC 2998, 48 h, read-out: Activity
MCF7 = experiment: Cytotoxicity against human MCF7 cells assessed as cell growth at 0.01 uM after 48 hrs by sulforhodamine B assay; conditions: MCF7, 48 h, read-out: Activity
MDA-MB-468 [7] = experiment: Cytotoxicity against human MDA-MB-468 cells assessed as cell growth at 100 nM after 48 hrs by sulforhodamine B assay; conditions: MDA-MB-468, 48 h, read-out: Activity
MDA-MB-231 = experiment: Cytotoxicity against human MDA-MB-231 cells assessed as cell growth at 10 uM after 48 hrs by sulforhodamine B assay; conditions: MDA-MB-231, 48 h, read-out: Activity
IGROV-1 = experiment: Cytotoxicity against human IGROV1 cells assessed as cell growth at 10 uM; conditions: read-out: Activity
Procedure, shortened: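 Single-dose NCI-60 screen at 10 µM. Cells were grown in RPMI 1640 with 5% FBS and 2 mM L-glutamine, then treated for 48 h at 37 °C. Protein was measured by SRB staining with absorbance at 515 nm. Percentage growth was recorded, and inhibition percentage was calculated as 100 minus growth percentage.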

NCI-H522 [8] = experiment: Cytotoxicity against human NCI-H522 cells assessed as cell growth at 0.001 uM after 48 hrs by sulforhodamine B assay; conditions: NCI-H522, 48 h, read-out: Activity
Malme-3M = experiment: Cytotoxicity against human MALME-3M cells assessed as cell growth at 10 uM after 48 hrs by sulforhodamine B assay; conditions: read-out: Activity
NCI-H322M = experiment: Growth inhibition of human NCI-H322M cells after 48 hrs by sulforhodamine B assay; conditions: for CC50: read-out: LC50 (the source's name); procedure, shortened: as §1
PC-3 = experiment: Cytotoxicity against human PC3 cells assessed as cell growth at 0.01 uM after 48 hrs by sulforhodamine B assay; conditions: PC-3, 48 h, read-out: Activity
A549 = experiment: Cytotoxicity against human A549 cells assessed as cell growth at 10 uM after 48 hrs by sulforhodamine B assay; conditions: A549, 48 h, read-out: Activity; procedure, shortened: as §2
786-0 [9] = experiment: Cytotoxicity against human 786-0 cells assessed as cell growth at 0.001 uM after 48 hrs by sulforhodamine B assay; conditions: 786-0, 48 h, read-out: Activity; procedure, shortened: as §2
MDA-MB-468 [10] = experiment: Cytotoxicity against human MDA-MB-468 cells assessed as cell growth at 0.01 uM after 48 hrs by sulforhodamine B assay; conditions: MDA-MB-468, 48 h, read-out: Activity
SNB-75 = experiment: Cytotoxicity against human SNB75 cells assessed as cell growth at 10 uM after 48 hrs by sulforhodamine B assay; conditions: SNB-75, 48 h, read-out: Activity
786-0 [11] = experiment: Cytotoxicity against human 786-0 cells assessed as cell growth at 1 uM after 48 hrs by sulforhodamine B assay; conditions: 786-0, 48 h, read-out: Activity; procedure, shortened: as §2
TK-10 = experiment: Cytotoxicity against human TK10 cells assessed as cell growth at 0.01 uM after 48 hrs by sulforhodamine B assay; conditions: TK-10, 48 h, read-out: Activity
SF-539 = experiment: Cytotoxicity against human SF539 cells assessed as cell growth at 0.01 uM after 48 hrs by sulforhodamine B assay; conditions: SF-539, 48 h, read-out: Activity
HOP-62 = experiment: Cytotoxicity against human HOP62 cells assessed as cell growth at 100 nM after 48 hrs by sulforhodamine B assay; conditions: HOP-62, 48 h, read-out: Activity
HOP-92 = experiment: Cytotoxicity against human HOP92 cells assessed as cell growth at 0.001 uM after 48 hrs by sulforhodamine B assay; conditions: HOP-92, 48 h, read-out: Activity

| Compound | growth at 0.01 µM (SF-268) | growth at 10 µM (HCT-116 [1]) | GI50 (LOX IMVI) | TGI (LOX IMVI) | CC50 (LOX IMVI) | growth at 0.001 µM (NCI-H460) | growth at 0.01 µM (BT-549 [2]) | growth at 0.1 µM (DU-145) | growth at 1 µM (BT-549 [3]) | growth at 10 µM (SN12C) | GI50 (OVCAR-8) | TGI (OVCAR-8) | CC50 (OVCAR-8) | growth at 0.1 µM (ACHN) | growth at 0.1 µM [4] | growth at 0.1 µM (CCRF-CEM) | growth at 1 µM (HCT-116 [5]) | GI50 (NCI-H522 [6]) | TGI (NCI-H522 [6]) | CC50 (NCI-H522 [6]) | also measured |
| --- | --- | --- | --- | --- | --- | --- | --- | --- | --- | --- | --- | --- | --- | --- | --- | --- | --- | --- | --- | --- | --- |
| COc1cc(C)cc(-c2c(-c3ccnc(-c4ccc(N(C)C)cc4)c3)cnn2CC#N)c1 | 29% | -27% | 66.8 nM | > 100 µM | > 100 µM | 93% | 44% | -51% | -29% | 16% | 236 nM | > 100 µM | > 100 µM | 34% | 23% | 11% | -33% | 27 nM | 0.0846 µM | 3.22 µM | growth at 0.001 µM (HCC 2998): 96%; growth at 0.01 µM (MCF7): 56%; growth at 0.1 µM (MDA-MB-468 [7]): -50%; growth at 10 µM (MDA-MB-231): 25%; growth at 10 µM (IGROV-1): 20.1%; growth at 0.001 µM (NCI-H522 [8]): 96%; growth at 10 µM (Malme-3M): 13%; GI50 (NCI-H322M): 331 nM; TGI (NCI-H322M): > 100 µM; CC50 (NCI-H322M): > 100 µM; growth at 0.01 µM (PC-3): 30%; growth at 10 µM (A549): 4%; growth at 0.001 µM (786-0 [9]): 95%; growth at 0.01 µM (MDA-MB-468 [10]): -10%; growth at 10 µM (SNB-75): 11%; growth at 1 µM (786-0 [11]): 2%; growth at 0.01 µM (TK-10): 75%; growth at 0.01 µM (SF-539): 79%; growth at 0.1 µM (HOP-62): 33%; growth at 0.001 µM (HOP-92): 26% |
| COc1cc(C)cc(-c2nn(CC#N)cc2-c2ccc(-c3cccc(C(C)=O)c3)nc2)c1 | 94% | -53% | 3520 nM | > 100 µM | > 100 µM | 104% | 90% | 87% | 5% | 18% | 3160 nM | 35.2 µM | > 100 µM | 93% | 61% | 77% | 1% | 1640 nM | 6.72 µM | > 100 µM | growth at 0.001 µM (HCC 2998): 87%; growth at 0.01 µM (MCF7): 97%; growth at 0.1 µM (MDA-MB-468 [7]): 9%; growth at 10 µM (MDA-MB-231): 1%; growth at 10 µM (IGROV-1): 34.6%; growth at 0.001 µM (NCI-H522 [8]): 85%; growth at 10 µM (Malme-3M): -1%; GI50 (NCI-H322M): 4360 nM; TGI (NCI-H322M): 50.8 µM; CC50 (NCI-H322M): > 100 µM; growth at 0.01 µM (PC-3): 88%; growth at 10 µM (A549): -22%; growth at 0.001 µM (786-0 [9]): 97%; growth at 0.01 µM (MDA-MB-468 [10]): 82%; growth at 10 µM (SNB-75): -36%; growth at 1 µM (786-0 [11]): 15%; growth at 0.01 µM (TK-10): 100%; growth at 0.01 µM (SF-539): 89%; growth at 0.1 µM (HOP-62): 82%; growth at 0.001 µM (HOP-92): 84% |
